In ChEMBL document CHEMBL3352666, “Human Toll-like receptor 8-selective agonistic activities in 1-alkyl-1H-benzimidazol-2-amines” (J Med Chem, 2014):
Active and inactive are the calls of the source. The calls are words filed in the database; no cut-off is given here.

Tests used:
[1] = biological target: T1, Nucleotide-binding oligomerization domain-containing protein 1 (Homo sapiens, UniProt Q9Y239); test: Antagonist activity at human NOD1 stably expressed in HEK293 cells co-expressing secreted alkaline phosphatase assessed as NF-kappaB induction by liquid handler-assisted reporter gene assay; assay type: cell-based
T1 sequence (Q9Y239 whole entry): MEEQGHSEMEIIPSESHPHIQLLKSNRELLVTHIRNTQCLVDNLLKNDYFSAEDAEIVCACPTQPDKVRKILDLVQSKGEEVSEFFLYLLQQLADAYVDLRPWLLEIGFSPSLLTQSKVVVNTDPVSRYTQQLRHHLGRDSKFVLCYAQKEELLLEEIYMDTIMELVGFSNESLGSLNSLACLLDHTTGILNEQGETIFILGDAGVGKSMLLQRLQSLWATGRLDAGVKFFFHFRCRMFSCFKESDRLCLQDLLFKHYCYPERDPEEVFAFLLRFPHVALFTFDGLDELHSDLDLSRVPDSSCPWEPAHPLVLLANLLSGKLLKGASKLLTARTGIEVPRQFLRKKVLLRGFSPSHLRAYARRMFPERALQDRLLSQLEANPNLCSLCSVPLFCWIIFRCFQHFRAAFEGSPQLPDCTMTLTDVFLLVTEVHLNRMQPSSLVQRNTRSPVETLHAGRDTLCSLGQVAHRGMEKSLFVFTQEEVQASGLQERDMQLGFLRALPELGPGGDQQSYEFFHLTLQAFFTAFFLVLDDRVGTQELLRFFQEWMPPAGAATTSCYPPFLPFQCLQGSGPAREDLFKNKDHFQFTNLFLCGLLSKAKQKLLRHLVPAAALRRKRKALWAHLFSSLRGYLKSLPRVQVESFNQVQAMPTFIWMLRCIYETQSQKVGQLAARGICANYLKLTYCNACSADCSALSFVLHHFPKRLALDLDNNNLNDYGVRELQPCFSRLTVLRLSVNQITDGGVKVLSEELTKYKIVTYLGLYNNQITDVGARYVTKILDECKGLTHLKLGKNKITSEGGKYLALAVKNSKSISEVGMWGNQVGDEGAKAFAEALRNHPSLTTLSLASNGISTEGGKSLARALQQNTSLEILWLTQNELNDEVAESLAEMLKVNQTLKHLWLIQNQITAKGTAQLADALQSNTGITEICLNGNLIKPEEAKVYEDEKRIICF

[2] = biological target: T2, Toll-like receptor 8 (Homo sapiens) (UniProt Q9NR97); test: Induction of TLR8-mediated IL-12p40 in human PBMC after 12 hrs by immunoassay
T2 sequence (whole entry): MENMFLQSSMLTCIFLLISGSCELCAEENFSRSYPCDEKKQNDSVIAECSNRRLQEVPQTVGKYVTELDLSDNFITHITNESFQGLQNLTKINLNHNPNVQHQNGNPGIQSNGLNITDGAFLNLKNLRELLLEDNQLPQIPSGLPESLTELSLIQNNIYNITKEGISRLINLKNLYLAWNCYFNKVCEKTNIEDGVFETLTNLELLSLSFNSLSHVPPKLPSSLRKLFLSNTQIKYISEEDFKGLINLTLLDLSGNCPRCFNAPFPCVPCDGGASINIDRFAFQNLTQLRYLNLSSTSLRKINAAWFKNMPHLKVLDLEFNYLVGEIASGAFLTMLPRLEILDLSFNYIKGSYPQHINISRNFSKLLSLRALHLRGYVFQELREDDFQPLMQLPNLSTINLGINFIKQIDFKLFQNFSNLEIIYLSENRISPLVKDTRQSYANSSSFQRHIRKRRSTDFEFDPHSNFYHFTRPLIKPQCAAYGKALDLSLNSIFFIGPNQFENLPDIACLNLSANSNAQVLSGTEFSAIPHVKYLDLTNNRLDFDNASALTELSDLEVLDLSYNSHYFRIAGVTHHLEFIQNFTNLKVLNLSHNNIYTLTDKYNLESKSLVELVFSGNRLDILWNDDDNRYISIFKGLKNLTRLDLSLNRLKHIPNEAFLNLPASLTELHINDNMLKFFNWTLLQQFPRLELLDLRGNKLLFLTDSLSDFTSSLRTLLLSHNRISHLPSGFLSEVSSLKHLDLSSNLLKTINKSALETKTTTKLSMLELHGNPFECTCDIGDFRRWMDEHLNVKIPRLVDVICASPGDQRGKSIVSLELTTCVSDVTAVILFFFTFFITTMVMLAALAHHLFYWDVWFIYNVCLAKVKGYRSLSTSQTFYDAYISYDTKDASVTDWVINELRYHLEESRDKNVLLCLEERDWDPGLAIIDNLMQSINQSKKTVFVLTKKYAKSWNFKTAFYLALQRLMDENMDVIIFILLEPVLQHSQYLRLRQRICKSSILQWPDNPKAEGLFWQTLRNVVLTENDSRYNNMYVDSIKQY
Outline: (§1)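 Fresh PBMCs were isolated from venous blood on Ficoll-Hypaque gradients and plated at 10^5 cells in 100 µL per well. They were stimulated 12 h with graded compound concentrations. Centrifuged supernatants were assayed in duplicate by multiplexed analyte-specific cytokine bead array.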

[3] = biological target: T2, Toll-like receptor 8 (Homo sapiens); test: Induction of TLR8-mediated IFN-gamma in human PBMC after 12 hrs by immunoassay; outline: as §1
[4] = Upregulation of CD69 expression in human NK cells at 0.1 to 10 ug/ml measured after overnight incubation by flow cytometry; assay type: functional, cell-based
Outline: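 Heparin-anticoagulated whole blood from healthy volunteers was stimulated with graded concentrations at 37 °C overnight. It was then stained 30 min at 37 °C in the dark with CD3-PE, CD56-APC and CD69-PE-Cy7, followed by one-step erythrocyte lysis and fixation. NK cells were gated as CD3-CD56+ from 100,000 events. Values are means of duplicates from a representative experiment.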

| Structure (SMILES) | IC50 [1] [µM] | further results |
| --- | --- | --- |
| CCCCCn1c(N)nc2ccc3ccccc3c21 | > 10 | – |
| CCCCCn1c(N)nc2c(C)cccc21 | – | Activity [2]: Active; Activity [3]: Active; Activity [4]: inactive |
| CCCCCn1c(NC(C)=O)nc2ccccc21 | > 10 | – |
| CCCCCn1c(N)nc2cc3ccccc3cc21 | > 10 | – |

Second part, led by results:

| IC50 [1] [µM] | Structure (SMILES) | further results |
| --- | --- | --- |
| > 10 | CCCCCn1c(N)nc2c(-c3ccccc3)cccc21 | – |
| > 10 | CCCCCn1c(N)nc2c(Cc3ccccc3)cccc21 | – |
| > 10 | CCCCCn1c(N)nc2c(OCc3ccccc3)cccc21 | – |
